# Data taken from ChEMBL document CHEMBL1158568, “In silico directed chemical probing of the adenosine receptor family” (Bioorg Med Chem, 2010).
# Legend:
# Adenosine receptor A2a [1] = target: T1, Adenosine receptor A2a (Homo sapiens, UniProt P29274); experiment: Displacement of [3H]ZM241385 from human adenosine A2A receptor expressed in human HeLa cells at 10 uM after 30 mins by beta scintillation counting; assay type: cell-based
# Procedure, shortened: (§1)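 Membranes from HeLa-A2A cells, 10 lg protein, in 50 mM Tris–HCl, 1 mM EDTA, 10 mM MgCl2, 2 UI/mL adenosine deaminase, pH 7.4; 3 nM [3H]ZM241385, 30 min at 25 °C, duplicates. 50 µM NECA defined non-specific binding. Single 10 µM point or six concentrations 10 nM–100 µM; Ki by Cheng–Prusoff.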
# [2] = target: T2, Adenosine receptor A2b (Homo sapiens) (UniProt P29275); experiment: Displacement of [3H]DPCPX from human adenosine A2B receptor expressed in HEK293 cells at 10 uM after 30 mins by beta scintillation counting; assay type: cell-based
# T2 sequence (whole entry): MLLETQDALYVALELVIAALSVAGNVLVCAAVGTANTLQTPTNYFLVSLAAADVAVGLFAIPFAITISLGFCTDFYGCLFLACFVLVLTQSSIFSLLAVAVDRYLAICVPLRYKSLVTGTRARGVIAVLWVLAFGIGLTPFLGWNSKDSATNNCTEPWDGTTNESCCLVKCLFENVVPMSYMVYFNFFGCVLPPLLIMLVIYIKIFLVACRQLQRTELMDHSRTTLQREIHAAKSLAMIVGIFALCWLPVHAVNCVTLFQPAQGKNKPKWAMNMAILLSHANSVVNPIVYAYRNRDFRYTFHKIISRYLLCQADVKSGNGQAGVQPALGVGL
# [3] = target: T3, Adenosine receptor A3 (Homo sapiens) (UniProt P0DMS8); experiment: Displacement of [3H]NECA from human adenosine A3 receptor expressed in human HeLa cells at 10 uM after 180 mins by beta scintillation counting; assay type: cell-based
# T3 sequence (whole entry): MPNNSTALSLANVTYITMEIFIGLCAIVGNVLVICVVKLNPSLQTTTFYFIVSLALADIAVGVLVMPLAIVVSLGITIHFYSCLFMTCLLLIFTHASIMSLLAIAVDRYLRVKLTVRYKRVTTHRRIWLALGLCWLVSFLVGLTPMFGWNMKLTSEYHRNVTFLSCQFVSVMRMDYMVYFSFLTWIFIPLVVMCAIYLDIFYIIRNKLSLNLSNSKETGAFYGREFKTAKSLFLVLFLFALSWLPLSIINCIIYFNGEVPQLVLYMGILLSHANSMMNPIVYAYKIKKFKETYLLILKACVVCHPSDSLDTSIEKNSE
# Procedure, shortened: (§2)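 HeLa-A3 membranes (90 lg protein) in 50 mM Tris–HCl, 1 mM EDTA, 5 mM MgCl2, 2 UI/mL adenosine deaminase, pH 7.4; 30 nM [3H]NECA, 180 min at 25 °C, triplicates, GF/B filtration. Non-specific with 100 µM (R)-PIA. Tested at 10 µM or six concentrations 10 nM–100 µM; Ki by Cheng–Prusoff.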
# [4] = target: T4, Adenosine receptor A1 (Homo sapiens) (UniProt P30542); experiment: Displacement of [3H]DPCPX from human adenosine A1 receptor expressed in CHO cells at 10 uM after 60 mins by beta scintillation counting; assay type: cell-based
# T4 sequence (whole entry): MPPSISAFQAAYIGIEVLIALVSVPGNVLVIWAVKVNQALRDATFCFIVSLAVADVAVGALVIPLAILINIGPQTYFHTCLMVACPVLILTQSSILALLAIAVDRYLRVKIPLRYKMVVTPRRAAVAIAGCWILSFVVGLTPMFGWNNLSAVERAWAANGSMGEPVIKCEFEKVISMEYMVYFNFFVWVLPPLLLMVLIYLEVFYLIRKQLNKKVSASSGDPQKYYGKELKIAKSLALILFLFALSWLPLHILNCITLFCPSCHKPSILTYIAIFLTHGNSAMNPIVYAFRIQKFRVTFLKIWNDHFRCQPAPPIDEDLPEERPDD
# Procedure, shortened: (§3)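 Membranes of CHO-A1 cells (15 lg protein) in 20 mM Hepes, 100 mM NaCl, 10 mM MgCl2, 2 units/ml adenosine deaminase, pH 7.4, with 2 nM [3H]DPCPX; 60 min at 25 °C, duplicates. Non-specific binding with 10 µM (R)-PIA. Filtration, scintillation counting. Single point at 10 µM or six concentrations 10 nM–100 µM; Ki by Cheng–Prusoff.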
# Adenosine receptor A3 [5] = target: T5, Adenosine receptor A3 (Homo sapiens, UniProt P0DMS8); experiment: Displacement of [3H]NECA from human adenosine A3 receptor expressed in human HeLa cells after 180 mins by beta scintillation counting; assay type: cell-based; procedure, shortened: as §2
# T5 sequence (P0DMS8 whole entry): T3 sequence (whole entry)
# Adenosine receptor A2a [6] = target: T1, Adenosine receptor A2a; experiment: Displacement of [3H]ZM241385 from human adenosine A2A receptor expressed in human HeLa cells after 30 mins by beta scintillation counting; assay type: cell-based; procedure, shortened: as §1
# Adenosine receptor A2a [7] = target: T1, Adenosine receptor A2a; experiment: Antagonist activity at human adenosine A2A receptor expressed in CHO cells assessed as inhibition of […]-induced cAMP accumulation pre-incubated for 15 mins by enzyme immunoassay; assay type: functional, cell-based
# Procedure, shortened: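 CHO-A2A cells, 10,000/well, in DMEM F-12 with 10% FCS; pre-incubated 15 min at 37 °C with 30 µM rolipram and test compound, then stimulated with 1 µM NECA for 15 min. cAMP measured by enzyme immunoassay at 450 nm; antagonist pKB derived from IC50 via Leff–Dougall equation.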
# [8] = target: T6, Alpha-2A adrenergic receptor (Homo sapiens) (UniProt P08913); experiment: Displacement of [3H]MK912 from human adrenergic alpha2A receptor expressed in CHO cells at 10 uM after 30 mins by beta scintillation counting; assay type: cell-based
# T6 sequence (whole entry): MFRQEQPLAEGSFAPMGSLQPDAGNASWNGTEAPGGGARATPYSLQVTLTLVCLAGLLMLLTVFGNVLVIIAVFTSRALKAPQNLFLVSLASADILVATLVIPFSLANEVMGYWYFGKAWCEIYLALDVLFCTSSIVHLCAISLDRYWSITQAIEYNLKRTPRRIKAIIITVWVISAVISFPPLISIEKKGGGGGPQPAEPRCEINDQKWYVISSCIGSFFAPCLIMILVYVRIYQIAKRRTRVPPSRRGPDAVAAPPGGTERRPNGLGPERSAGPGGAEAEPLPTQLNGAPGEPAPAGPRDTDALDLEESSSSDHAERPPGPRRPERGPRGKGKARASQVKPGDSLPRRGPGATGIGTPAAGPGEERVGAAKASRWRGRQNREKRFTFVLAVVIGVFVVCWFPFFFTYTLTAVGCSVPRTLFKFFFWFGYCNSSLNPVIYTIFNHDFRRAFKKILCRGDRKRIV
# Procedure, shortened: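 CHO-a2A membranes (25 lg protein) in 25 mM Na2PO4, pH 7.4, with 0.37 nM [3H]MK-912 and compound at 10 µM; 30 min at 25 °C, duplicates. Non-specific binding with 100 µM norepinephrine; filtration and scintillation counting.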
# [9] = target: Histamine H1 receptor (Homo sapiens) (UniProt P35367); experiment: Displacement of [3H]pyrilamine from human histamine H1 receptor expressed in CHO cells at 10 uM after 60 mins by beta scintillation counting; assay type: cell-based
# Chain of Histamine H1 receptor (Homo sapiens) (P35367 whole entry): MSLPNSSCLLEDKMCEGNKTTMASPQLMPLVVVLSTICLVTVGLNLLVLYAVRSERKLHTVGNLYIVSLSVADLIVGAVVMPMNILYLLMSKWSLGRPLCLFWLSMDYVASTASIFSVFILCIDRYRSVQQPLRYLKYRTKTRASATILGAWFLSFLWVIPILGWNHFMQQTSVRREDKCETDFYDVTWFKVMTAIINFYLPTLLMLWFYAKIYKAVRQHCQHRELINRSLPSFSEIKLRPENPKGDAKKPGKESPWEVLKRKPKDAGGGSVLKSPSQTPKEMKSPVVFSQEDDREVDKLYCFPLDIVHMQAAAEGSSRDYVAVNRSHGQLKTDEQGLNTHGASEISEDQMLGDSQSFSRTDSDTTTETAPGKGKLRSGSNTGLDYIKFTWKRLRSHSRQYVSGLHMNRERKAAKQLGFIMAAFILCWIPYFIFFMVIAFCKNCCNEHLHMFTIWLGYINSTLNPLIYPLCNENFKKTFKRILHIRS
# Procedure, shortened: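 CHO-H1 membranes (1 lg protein) in 50 mM Tris–HCl pH 7.4 with 2 nM [3H]pyrilamine and compound at 10 µM; 60 min at 27 °C, duplicates. 10 µM triprolidine for non-specific binding; GF/C filtration, scintillation counting.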
# [10] = target: 5-hydroxytryptamine receptor 7 (Homo sapiens) (UniProt P34969); experiment: Displacement of [3H]SB269970 from human 5HT7 receptor expressed in HEK293 cells at 10 uM after 60 mins by beta scintillation counting; assay type: cell-based
# Chain of 5-hydroxytryptamine receptor 7 (Homo sapiens) (P34969 whole entry): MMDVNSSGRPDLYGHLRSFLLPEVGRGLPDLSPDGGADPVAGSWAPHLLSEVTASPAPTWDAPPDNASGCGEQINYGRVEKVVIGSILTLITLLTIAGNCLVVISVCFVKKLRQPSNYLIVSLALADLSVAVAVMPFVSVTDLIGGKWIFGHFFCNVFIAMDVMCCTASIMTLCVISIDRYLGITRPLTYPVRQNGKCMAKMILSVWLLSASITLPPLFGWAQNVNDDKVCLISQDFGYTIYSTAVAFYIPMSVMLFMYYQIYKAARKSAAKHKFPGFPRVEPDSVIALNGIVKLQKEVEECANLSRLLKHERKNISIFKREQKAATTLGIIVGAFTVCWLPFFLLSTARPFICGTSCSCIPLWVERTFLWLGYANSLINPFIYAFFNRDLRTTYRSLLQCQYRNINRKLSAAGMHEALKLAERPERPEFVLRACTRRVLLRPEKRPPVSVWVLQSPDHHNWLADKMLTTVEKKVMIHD
# Procedure, shortened: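 HEK-293-5-HT7 membranes (5 lg protein) in 50 mM Tris–HCl, 4 mM CaCl2, 1 mM ascorbic acid, 0.1 mM pargyline, pH 7.4; 2 nM [3H]SB269970, compound at 10 µM, 60 min at 37 °C, duplicates. Non-specific defined with 25 µM clozapine.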
# Adenosine receptor A3 [11] = target: T5, Adenosine receptor A3; experiment: Antagonist activity at human adenosine A3 receptor expressed in forskolin-stimulated CHO cells assessed as inhibition of […]-induced decrease in cAMP level pre-incubated for 15 mins by enzyme immunoassay; assay type: functional, cell-based
# Procedure, shortened: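 Using CHO-A3 cells (20,000/well, DMEM F-12, 10% FCS), test compound plus 30 µM rolipram pre-incubated 15 min at 37 °C; 1 µM NECA added 15 min, then 10 µM forskolin 3 min. cAMP by enzyme immunoassay at 450 nm; pKB by Leff–Dougall equation.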
# Adenosine receptor A2b [12] = target: T7, Adenosine receptor A2b (Homo sapiens, UniProt P29275); experiment: Displacement of [3H]DPCPX from human adenosine A2B receptor expressed in HEK293 cells after 30 mins by beta scintillation counting; assay type: cell-based
# T7 sequence (P29275 whole entry): T2 sequence (whole entry)
# Adenosine receptor A2b [13] = target: T7, Adenosine receptor A2b; experiment: Antagonist activity at human adenosine A2B receptor expressed in HEK293 cells assessed as inhibition of […]-induced cAMP accumulation pre-incubated for 15 mins by enzyme immunoassay; assay type: functional, cell-based
# Procedure, shortened: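 HEK-293 A2B cells seeded 10,000/well in EMEM F-12 with 10% FCS; 15 min pre-incubation at 37 °C with 30 µM rolipram and test compound, followed by 10 µM NECA for 15 min. Enzyme-immunoassay readout of intracellular cAMP at 450 nm; pKB by Leff–Dougall equation.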
# Adenosine receptor A1 [14] = target: T8, Adenosine receptor A1 (Homo sapiens, UniProt P30542); experiment: Displacement of [3H]DPCPX from human adenosine A1 receptor expressed in CHO cells after 60 mins by beta scintillation counting; assay type: cell-based; procedure, shortened: as §3
# T8 sequence (P30542 whole entry): T4 sequence (whole entry)
# Adenosine receptor A1 [15] = target: T8, Adenosine receptor A1; experiment: Antagonist activity at human adenosine A1 receptor expressed in forskolin-stimulated CHO cells assessed as inhibition of […]-induced decrease in cAMP level pre-incubated for 15 mins by enzyme immunoassay; assay type: functional, cell-based
# Procedure, shortened: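 CHO-A1 cells, 20,000/well, grown in EMEM F-12 with 10% FCS; washed, pre-incubated 15 min at 37 °C with 20 µM rolipram plus test compound, then 0.1 µM NECA 15 min and 3 µM forskolin 3 min. Intracellular cAMP read by enzyme immunoassay at 450 nm; pKB from IC50 by Leff–Dougall equation.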
# T1 sequence (P29274 whole entry): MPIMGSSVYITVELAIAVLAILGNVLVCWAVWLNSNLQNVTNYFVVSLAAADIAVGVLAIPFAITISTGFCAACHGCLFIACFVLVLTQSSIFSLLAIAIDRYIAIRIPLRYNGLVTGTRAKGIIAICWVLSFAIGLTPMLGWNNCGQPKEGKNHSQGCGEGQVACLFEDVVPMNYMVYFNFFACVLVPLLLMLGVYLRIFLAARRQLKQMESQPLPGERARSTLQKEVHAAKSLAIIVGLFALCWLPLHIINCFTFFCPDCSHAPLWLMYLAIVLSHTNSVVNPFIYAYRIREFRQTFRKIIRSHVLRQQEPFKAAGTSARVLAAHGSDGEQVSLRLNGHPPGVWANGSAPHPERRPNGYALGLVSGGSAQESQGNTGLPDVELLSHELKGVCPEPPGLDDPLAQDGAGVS
SMILES,inhibition (Adenosine receptor A2a [1]),inhibition [2],inhibition [3],inhibition [4],further results
COc1ccc(-c2nc(N3CCOCC3)c3ncn(-c4ccc(F)cc4)c3n2)cc1,5%,3%,31.8%,18.8%,
Cc1cc(NC(=O)C2=C3N=C(c4cccs4)C=C(C(F)(F)F)N3NC2)no1,63%,,,79%,
CCO/C(C)=N/c1c(C#N)ncn1Cc1ccccc1,9.8%,9.9%,28%,1.2%,
Cc1ccc(-n2cnc3c(N4CCSCC4)nc(-c4ccc(C#N)cc4)nc32)cc1,14.3%,4.3%,1.9%,6.8%,
CCO/C=N/c1c(C#N)ncn1Cc1ccccc1,15.2%,2%,1.9%,9.8%,
NC(=O)c1nc(-c2ccccc2O)nc2c1ncn2Cc1ccccc1,22.9%,9.5%,10.9%,11.1%,
Cc1ccc(-c2nc(C(=O)Nc3ccccn3)c3n2CCCCC3)cc1,68.9%,19%,,38.9%,Ki (Adenosine receptor A3 [5]): 3160 nM; Ki (Adenosine receptor A2a [6]): 2510 nM; pKb (Adenosine receptor A2a [7]): 5.1; Activity [8]: 12%; Activity [9]: 39%; Activity [10]: 18%
CN1N=C(C(=O)Nc2ccc(Cl)cn2)C2COc3ccccc3C21 (stereo not given),13.3%,,,8%,
O=C(/N=C1\c2ccccc2CN1c1ncccn1)Nc1ccccc1,6.7%,,,38.5%,
Cc1ccc(-c2ncc3[nH]c(=O)n(Cc4ccccc4)c3n2)cc1,20%,2.6%,71.1%,37.5%,Ki (Adenosine receptor A3 [5]): 316 nM; pKb (Adenosine receptor A3 [11]): 6.3; Activity [8]: 18%; Activity [9]: 17%; Activity [10]: 1%
N=C1c2c(C(N)=O)nc(-c3ccccc3O)n2CN1c1ccc(O)cc1,15.2%,55.4%,26.1%,26.8%,Ki (Adenosine receptor A2b [12]): 1580 nM; pKb (Adenosine receptor A2b [13]): 5.7; Activity [8]: 28%; Activity [9]: 17%; Activity [10]: 11%
C=CCOc1cccc(-c2nc(O)c3c4ccccc4c(=O)n(CC)n23)c1,10.9%,5%,39%,87.3%,Ki (Adenosine receptor A1 [14]): 15.8 nM; pKb (Adenosine receptor A1 [15]): 6.8; Activity [8]: 14%; Activity [9]: 42%; Activity [10]: 20%
OC1=NCC2C(C=NN2Cc2ccccc2)C(c2ccc(Br)cc2)S1 (stereo not given),8.1%,,,18.8%,
N#Cc1ccc(-c2nc(N3CCCCC3)c3ncn(-c4ccc(F)cc4)c3n2)cc1,0.4%,6.9%,15.1%,0.8%,
COc1cn(-c2ccccc2)nc1C(=O)Nc1ccc(C)cn1,59.6%,,,51.9%,
O=C(Nc1ccco1)c1nc2nc(-c3cccs3)cc(C(F)(F)F)c2s1,70.5%,,,60.7%,
NC(=O)c1nc(-c2cccc(O)c2)nc2c1ncn2-c1ccccc1,4.5%,0.5%,23.1%,25.5%,
Cc1ccc(-n2cnc3c(N4CCOCC4)nc(-c4ccc(C#N)cc4)nc32)cc1,6.1%,6.8%,3%,7.6%,
